The source made the active and inactive calls. No cut-off for these calls is given here. Starred links: 1 amine or outer side, 2 acyl side, 3 side chain; linkers in the order of their positions; H or OH if unused. Non-standard residues stand in square brackets, D forms with d. Residues, ends and D or L forms follow the SMILES beside them. X1 = C/N=C(\NCCC[C@H](N[*:1])C(=O)[*:2])N(C)C; Arg(Me2a) = CN(C)C(=N)NCCC[C@H](N)C(=O)O; Arg(Me) = CNC(=N)NCCC[C@H](N)C(=O)O
Legend:
[1] = biological target: T1, Pyroglutamylated RF-amide peptide receptor (Homo sapiens) (UniProt Q96P65); experiment: Antagonist activity at human QRFPR expressed in CHO cells co-expressing Galpha16 assessed as inhibition of 26RFa-induced Ca2+ mobilization at 100 uM preincubated for 15 mins followed by agonist addition measured after 3 mins by Fluo-4 AM-based scanning fluorometery relative to 26RFa (20 to 26 residues); format: functional, cell-based
T1 sequence (whole entry): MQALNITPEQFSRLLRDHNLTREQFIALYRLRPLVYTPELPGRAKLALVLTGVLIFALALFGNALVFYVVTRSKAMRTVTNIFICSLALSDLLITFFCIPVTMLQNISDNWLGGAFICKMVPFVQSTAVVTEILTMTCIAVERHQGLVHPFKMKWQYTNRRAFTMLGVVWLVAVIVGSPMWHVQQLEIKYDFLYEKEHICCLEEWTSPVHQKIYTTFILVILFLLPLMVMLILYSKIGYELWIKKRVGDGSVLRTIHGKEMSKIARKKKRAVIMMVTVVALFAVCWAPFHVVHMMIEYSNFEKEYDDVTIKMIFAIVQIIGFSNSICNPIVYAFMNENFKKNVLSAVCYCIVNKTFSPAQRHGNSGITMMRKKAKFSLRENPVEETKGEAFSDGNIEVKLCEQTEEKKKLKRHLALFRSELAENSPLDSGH
How it was run: (§1)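 CHO-Gα16-hQRFPR cells loaded 1 h with 2 µM Fluo-4 AM, then incubated 15 min with graded compound. A 10^-7 M final 26RFa pulse was given during recording. Background subtracted, baseline normalized to 100%, peak fluorescence taken per concentration. IC50 from sigmoidal variable-slope fits, ≥3 experiments in triplicate. Maximal effect at 10^-4 M expressed as % inhibition of the 26RFa (10^-7 M) response.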

[2] = biological target: T2, Pyroglutamylated RF-amide peptide receptor (Homo sapiens, UniProt Q96P65); experiment: Agonist activity at human QRFPR expressed in CHO cells co-expressing Galpha16 assessed as increase Ca2+ mobilization after 3 mins by Fluo-4 AM-based scanning fluorometery; format: functional, cell-based
T2 sequence (Q96P65 whole entry): T1 sequence (whole entry)
How it was run: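 CHO-Gα16 cells stably expressing human QRFPR, seeded at 40,000 cells/well 24 h ahead. Loaded 1 h with 2 µM Fluo-4 AM plus 0.01% pluronic acid, washed, then 30 min in HBSS with 2.5 mM probenecid and 5 mM HEPES. Compounds added at final 10^-11 to 10^-5 M; fluorescence recorded 3 min on a scanning fluorometer. EC50 from sigmoidal variable-slope fits, ≥3 experiments in triplicate.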

[3] = biological target: T2, Pyroglutamylated RF-amide peptide receptor; experiment: Antagonist activity at human QRFPR expressed in CHO cells co-expressing Galpha16 assessed as inhibition of 26RFa-induced Ca2+ mobilization preincubated for 15 mins followed by agonist addition measured after 3 mins by Fluo-4 AM-based scanning fluorometery; format: functional, cell-based; how it was run: as §1
[4] = system: Mus musculus; experiment: Induction of insulin-induced hypoglycemia in C57Bl/6J mouse at 148 ug/kg, ip measured after 90 mins post insulin injection by insulin tolerance test; format: functional, organism-based; conditions: 741 ug/kg, in the assay text read “741 ug/kg” for “148 ug/kg”
[5] = system: Mus musculus; experiment: Induction of insulin-induced hypoglycemia in C57Bl/6J mouse at 148 ug/kg, ip measured up to 90 mins post insulin injection by insulin tolerance test; format: functional, organism-based
How it was run: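 Mice fasted 6 h with water available, then given i.p. human insulin 0.75 U/kg together with peptide 148 µg/kg (equimolar to 26RFa) or vehicle. Tail-vein plasma glucose read by glucometer at 0, 15, 30, 60 and 90 min. At least eight animals per group; two-way ANOVA with Tukey post-test.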

[6] = biological target: T1, Pyroglutamylated RF-amide peptide receptor (Homo sapiens); experiment: Antagonist activity at human QRFPR expressed in CHO cells co-expressing Galpha16 assessed as inhibition of 26RFa-induced Ca2+ mobilization at 10 uM preincubated for 30 mins followed by agonist addition measured after 3 mins by Fluo-4 AM-based scanning fluorometery; format: functional, cell-based
How it was run: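 One-dose screen in CHO-Gα16 cells stably expressing human QRFPR, Fluo-4 AM loaded. Cells incubated 30 min with analogue at 10^-5 M, then challenged with 26RFa at 10^-7 M during fluorescence recording. Response normalized to 26RFa alone in HBSS.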

[7] = system: Mus musculus; experiment: Induction of insulin-induced hypoglycemia in C57Bl/6J mouse at 500 ug/kg, ip measured up to 90 mins post insulin injection by insulin tolerance test; format: functional, organism-based
How it was run: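 Mice fasted 6 h, then given i.p. insulin 0.75 U/kg with 26RFa 500 µg/kg, or phosphate buffer as vehicle. Tail-vein plasma glucose measured by glucometer at 0, 15, 30, 60 and 90 min. n = 8 per group; two-way ANOVA with Tukey post-test.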

| Imax [1] [%] | EC50 [2] [µM] | IC50 [3] [µM] | inhibition [6] [%] | Molecule | Activity [4] | Activity [5] | Activity [7] |
| --- | --- | --- | --- | --- | --- | --- | --- |
| 80 | > 100 | 6.06 |  | CN(C)C(=N)NCCC[C@H](NC(=O)[C@H](Cc1ccccc1)NC(=O)[C@H](CO)NC(=O)[C@H](Cc1ccccc1)NC(=O)CNC(=O)CN)C(=O)N[C@@H](Cc1ccccc1)C(N)=O (H-GGFSF[Arg(Me2a)]F-NH2) |  |  |  |
|  | 0.0664 |  |  | CNC(=N)NCCC[C@H](NC(=O)[C@H](Cc1ccccc1)NC(=O)[C@H](CO)NC(=O)[C@H](Cc1ccccc1)NC(=O)CNC(=O)CN)C(=O)N[C@@H](Cc1ccccc1)C(N)=O (H-GGFSF[Arg(Me)]F-NH2) | Active | inactive |  |
| 87.5 | > 100 | 8.25 | 47 | C/N=C(\NCCC[C@H](NC(=O)[C@H](Cc1ccccc1)NC(=O)[C@H](CO)NC(=O)[C@H](Cc1ccccc1)NC(=O)CNC(=O)CN)C(=O)N[C@@H](Cc1ccccc1)C(N)=O)N(C)C (H-GGFSF[X1]F-NH2) |  |  |  |
|  | 0.046 |  |  | H-VGTALGSLAEELNGYNRKKGGFSFRF-NH2 |  |  | Active |

— ChEMBL document CHEMBL4270668, “Design, Synthesis, Molecular Dynamics Simulation, and Functional Evaluation of a Novel Series of 26RFa Peptide Analogues Containing a Mono- or Polyalkyl Guanidino Arginine Derivative” (J Med Chem, 2018)
